Data on 15 compounds can be found in article PMC3764597 (Carbohydrate research, 2013).

The conditions of data set [1]: cited from earlier work; for collapse pressure: room temperature; for "lift-off" temperature: linear alkanoic acids.
Data set [2] in a line: MTS cytotoxicity assay in Hs27 cells. Type of data set: cell-based, human. Conditions: human, Hs27 cells (foreskin fibroblasts). In short, it runs like this:
(§1)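 Cells kept in DMEM with 10% heat-inactivated newborn calf serum plus penicillin/streptomycin/amphotericin B at 37 °C, 5% CO₂. Seeded 5,000 per well. Compound in DMSO added at 1–1000 μM for 18 h, then MTS for 2 h. A490 read with A650 reference, medium+MTS background subtracted. Viability given as % of DMSO-treated cells, triplicates. CC₅₀ by linear regression of the two points bracketing 50%.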

In data set [3] the test system is HaCaT, Hs27 and Jurkat cells. Put plainly: MTS cytotoxicity assay, statements summarised over the cell lines. Conditions: for toxicity (MTS assay), in words: all three cell lines (HaCaT, Hs27, Jurkat), concentrations 1 to 1000 μM. Type of data set: cell-based. (In general: Tetrazolium dyes change colour on reduction, which living cells bring about.)
Data set [4] is described as follows: MTS cytotoxicity assay in Jurkat cells. Type of data set: cell-based, human. Conditions: human, Jurkat cells (acute leukemia T lymphocytes). A digest of the protocol: (§2)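 Jurkat cells kept in RPMI with 10% heat-inactivated FBS plus antibiotics at 37 °C, 5% CO₂. Seeded 25,000 per well. Compound in DMSO at 1–1000 μM for 16 h, then MTS for 4 h. A490 read with A650 reference, background-corrected. Viability normalized to DMSO controls, triplicates. CC₅₀ from regression line through the two viabilities nearest 50%.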

Data set [5] is described as follows: Differential scanning calorimetry. Type of data set: physicochemical. Conditions: DSC; for Transition temperature: 25 to 200 °C, 2.5 °C/min; for Enthalpy: phase transition, from integration of the thermograms. In short, it runs like this:
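Dry surfactant (1.0–1.5 mg) sealed in hermetic aluminum pans against an empty sealed-pan reference. Instrument calibrated with indium for temperature and enthalpy. Scanned 25–200 °C at 2.5 °C/min. Transition enthalpies obtained by integrating the thermograms.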

Data set [6] can be described thus: MTS cytotoxicity assay in HaCaT cells. The data set is classed as cell-based, human. Conditions: human, HaCaT cells (spontaneously immortalized keratinocytes). A digest of the protocol: as §1
Data set [7] is described as follows: Langmuir monolayer compression isotherms at the air-water interface. Conditions: for formation of stable monolayers at the air-water interface: 14 °C, 150 mM NaCl / 1.5 mM CaCl2 subphase; for "lift-off" temperature: πtrans versus temperature extrapolated to zero surface pressure. Type of data set: physicochemical. A digest of the protocol:
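Subphase was 150 mM NaCl plus 1.5 mM CaCl₂ in purified water (pH 7.0), held at set temperatures by circulating bath, with impurities vacuumed off. Spread 50 μL of 1.662 mM surfactant in dichloromethane:methanol 9:1, let solvent evaporate, then compressed symmetrically at 10 mm/min (7.5 cm²/min). Wilhelmy platinum plate. Limiting area by extrapolating linear condensed region to zero pressure. Three independent runs.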

Another data set has as its system Jurkat cells. The data set can be described thus: Apoptosis/necrosis assay, annexin V-FITC staining and flow cytometry. Conditions: 20 h incubation, compounds added at their CC50. Type of data set: cell-based.
The test system of data set [8] is Spontaneously immortalized human keratinocytes (HaCaT). Conditions: HaCaT cells, value of the previous study; cited from earlier work.
Data set [9] has as its system human Hs27 fibroblasts. Conditions: Hs27 cells, value of the previous study; cited from earlier work.
Data set [10] has as its system Jurkat human T-cell lymphoblastic leukemia cells. Conditions: value of the previous study; cited from earlier work.
Data set [11] concerns human Hs27 fibroblasts. The data set can be described thus: MTS cytotoxicity assay in Hs27 cells. Type of data set: cell-based. Conditions: Hs27 cells, 18 h treatment then 2 h MTS, 1 to 1000 μM. A digest of the protocol:
as §1

Data set [12] has as its system Jurkat human T-cell lymphoblastic leukemia cells. Put plainly: MTS cytotoxicity assay in Jurkat cells. Conditions: Jurkat cells, 16 h treatment then 4 h MTS, 1 to 1000 μM. Type of data set: cell-based. In short, it runs like this:
as §2

Data set [13] relates to Spontaneously immortalized human keratinocytes (HaCaT). Put plainly: MTS cytotoxicity assay in HaCaT cells. Type of data set: cell-based. Conditions: HaCaT cells, 18 h treatment then 2 h MTS, 1 to 1000 μM. A digest of the protocol:
as §1

[14] abbreviates: insoluble monolayers at the air-water interface.

Values joined by “and” are separate entries in the source; they are usually repeats but may differ in a detail not shown here. Identical values can stand only once. “Also recorded” adds a separate entry of the source. Like-named read-outs stand apart in the source and are kept apart here. A value given as a limit tells only on which side of the number the result lay.

Regarding 6-O-stearoyl glucopyranoside, in data set [1] (setting [14]), the limiting molecular area was 44 Å^2. The collapse pressure in [1] is 43 mN/m.
As for `CCCCCCn1cc(CO[C@@H]2OC[C@@H](O)[C@H](O)[C@H]2O)nn1` [Compound 5a, (1-Hexyl-1H-1,2,3-triazol-4-yl)methyl β-D-xylopyranoside], the CC50 (as a rule, the concentration that lowers cell viability or growth by half) at 18 h in data set [2] is over 1000 µM. For the same compound, the “toxicity (MTS assay), in words” value in data set [3] was “not toxic”. In addition, in [4], the CC50 at 16 h was over 1000 µM. In data set [5], the Transition temperature was determined as 120.1 ± 0.8 °C and the Enthalpy is 6.45 ± 0.96 kcal/mol. In data set [6], the 50% cytotoxic concentration (CC50) at 18 h is over 1000 µM.
In the case of `CCCCCCCCCCCCCC(=O)O` [tetradecanoic acid], in data set [1], the “"lift-off" temperature” value is “approximately 7 °C”.
On to `CCCCCCCCCCCCCCCC(=O)O` [hexadecanoic acid], for which the “"lift-off" temperature” value in data set [1] is about 26 °C.
As for `CCCCCCCCCCCCCCn1cc(CO[C@@H]2OC[C@@H](O)[C@H](O)[C@H]2O)nn1` [Compound 5e, (1-Tetradecyl-1H-1,2,3-triazol-4-yl)methyl β-D-xylopyranoside], the half-maximal cytotoxic concentration (CC50) at 18 h in data set [2] and in [6] was over 1000 µM throughout. The “formation of stable monolayers at the air-water interface” value in data set [7] is “formed stable monolayers”. Moreover, the “Atrans: mean molecular area at phase transition” value is 68 Å^2/molecule and 68.5 ± 0.9 Å^2/molecule in data set [7] (subphase 14 °C); 53.6 ± 0.9 Å^2/molecule in data set [7] (subphase 17 °C); 47.5 ± 0.2 Å^2/molecule in [7] (subphase 22 °C); 42.1 ± 0.7 Å^2/molecule in data set [7] (subphase 26 °C); 38 Å^2/molecule and 38.0 ± 1.2 Å^2/molecule in data set [7] (subphase 30 °C). Moreover, the “π max: maximum surface pressure (collapse pressure)” value is reported as 64.1 ± 0.5 mN/m in data set [7] (subphase 14 °C); 62.4 ± 1.4 mN/m in data set [7] (subphase 17 °C); 59.4 ± 0.6 mN/m in [7] (subphase 22 °C); 53.0 ± 2.0 mN/m in data set [7] (subphase 26 °C); 47.0 ± 3.0 mN/m in [7] (subphase 30 °C). Further, the “π trans: surface pressure at phase transition” value in data set [7] (subphase 14 °C) is 5.6 mN/m and 5.6 ± 0.2 mN/m; in [7] (subphase 17 °C) it was 11.3 ± 0.2 mN/m; in [7] (subphase 22 °C), 15.0 ± 0.1 mN/m; in [7] (subphase 26 °C), 20.9 ± 0.2 mN/m; in data set [7] (subphase 30 °C), 26 mN/m and 27.0 ± 0.5 mN/m. The “"lift-off" temperature” value in data set [7] was 9.2 °C. Moreover, the “toxicity (MTS assay), in words” value in data set [3] was “not toxic”. This compound showed a CC50 at 16 h in data set [4] of over 1000 µM. This compound registered a Transition temperature in [5] of 134.7 ± 0.4 °C. The Enthalpy in data set [5] was determined as 9.8 ± 0.24 kcal/mol.
`CCCCCCCCn1cc(CO[C@@H]2OC[C@@H](O)[C@H](O)[C@H]2O)nn1` [Compound 5b, (1-Octyl-1H-1,2,3-triazol-4-yl)methyl β-D-xylopyranoside]: in the data set with Jurkat cells, the “mode of cell death (viable, apoptotic, necrotic cells)” value is on record as “comparable with the positive controls for apoptosis”. Further, the midpoint of cytotoxicity in [2], the CC50 at 18 h, lay at 694 ± 3 µM. For the same compound, the 50% cytotoxic concentration (CC50) at 16 h in [4] came to 580 ± 60 µM. In [5], this compound gave a Transition temperature of 126.9 ± 0.8 °C and an Enthalpy of 7.41 ± 1.2 kcal/mol. The compound further gave a 50% cytotoxic concentration (CC50) at 18 h in data set [6] of 890 ± 50 µM.
For the compound n-nonyl glucosamine, the limiting molecular area in data set [1] (25 °C) is on record as 46 Å^2/molecule.
6-O-stearoyl galactopyranoside: the limiting molecular area in data set [1] (setting [14]) is listed as 32 Å^2. In data set [1], the collapse pressure was 66 mN/m.
Take `CCCCCCCCO[C@@H]1OC[C@@H](O)[C@H](O)[C@H]1O` [β-OXP, β-octyl xylopyranoside]: the CC50 in [8] is 850 ± 30 µM; with human Hs27 fibroblasts [9], 760 ± 50 µM; in data set [10] it was 460 ± 13 µM.
The compound `CCCCCCCCCCn1cc(CO[C@@H]2OC[C@@H](O)[C@H](O)[C@H]2O)nn1` [Compound 5c, (1-Decyl-1H-1,2,3-triazol-4-yl)methyl β-D-xylopyranoside] displayed a CC50 at 18 h in data set [2] of 180 ± 50 µM. Besides, the “fold more toxic than 5b” value in data set [3] (in both Jurkat and HaCaT cells, from CC50 values) was “approximately 8 fold”. In data set [4], the 50% cytotoxic concentration (CC50) at 16 h was determined as 77 ± 9 µM. Further, in data set [5], the Transition temperature was determined as 133.6 ± 0.1 °C and the Enthalpy came to 9.32 ± 0.48 kcal/mol. Also, in data set [6], it took 120 ± 30 µM to reach half-maximal cytotoxicity (CC50 at 18 h).
`CCCCCCCCCCCCn1cc(CO[C@@H]2OC[C@@H](O)[C@H](O)[C@H]2O)nn1` [Compound 5d, (1-Dodecyl-1H-1,2,3-triazol-4-yl)methyl β-D-xylopyranoside] came in with a cytotoxic concentration (CC50) at 18 h in [2] of over 1000 µM. It took 26 ± 3 µM to reach half-maximal cytotoxicity in [4] (CC50 at 16 h). Besides, in [5], the Transition temperature turned out to be 130.1 ± 0.2 °C and the Enthalpy is 8.13 ± 0.48 kcal/mol. The same compound gave a cytotoxic concentration (CC50) at 18 h in data set [6] of over 1000 µM.
As to n-octyl glucosamine, in [1] (25 °C), the limiting molecular area is listed as 48 Å^2/molecule.
As for `CCCCCCCCS[C@@H]1O[C@H](CO)[C@@H](O)[C@H](O)[C@H]1O` [β-OTG, β-octyl thioglucopyranoside, reference compound], the figures for the CC50 (with human Hs27 fibroblasts [11]; in data set [12]; in data set [13]) were 380 ± 30 µM, 310 ± 40 µM and 490 ± 60 µM, respectively.
Compound `O[C@@H]1[C@@H](O)[C@H](OCc2cn(CCC(F)(F)C(F)(F)C(F)(F)C(F)(F)C(F)(F)C(F)(F)F)nn2)OC[C@H]1O` [Compound 5g, (1-(3,3,4,4,5,5,6,6,7,7,8,8,8-Tridecafluorooctyl)-1H-1,2,3-triazol-4-yl)methyl β-D-xylopyranoside] showed a CC50 at 18 h in data set [2] of over 1000 µM. In addition, the “toxicity (MTS assay), in words” value in data set [3] was “not toxic; also recorded: no measurable inhibition of cell viability”. In data set [4], this compound returned a half-maximal cytotoxic concentration (CC50) at 16 h of over 1000 µM. In addition, in data set [5], the Transition temperature was 158 °C and 158.8 ± 0.2 °C; the Enthalpy is 10.8 ± 0.24 kcal/mol. This compound also returned a CC50 at 18 h in data set [6] of over 1000 µM.
For `CCCCCCCCCCCCCCCCn1cc(CO[C@@H]2OC[C@@H](O)[C@H](O)[C@H]2O)nn1` [Compound 5f, (1-Hexadecyl-1H-1,2,3-triazol-4-yl)methyl β-D-xylopyranoside], the CC50 at 18 h in data set [2] and in data set [6] was over 1000 µM each time. Also, the “formation of stable monolayers at the air-water interface” value in data set [7] was “formed stable monolayers”. For the same compound, the “Atrans: mean molecular area at phase transition” value in data set [7] (subphase 22 °C) is 84.0 ± 2.0 Å^2/molecule; in [7] (subphase 26 °C) it was 70.0 ± 2.0 Å^2/molecule; in data set [7] (subphase 30 °C) it was 65.0 ± 2.0 Å^2/molecule; in data set [7] (subphase 33 °C), 61.0 ± 2.0 Å^2/molecule; in data set [7] (subphase 37 °C), 51 Å^2/molecule and 51.2 ± 0.9 Å^2/molecule. Moreover, the “π max: maximum surface pressure (collapse pressure)” value was 64.0 ± 3.0 mN/m in [7] (subphase 22 °C); 58.6 ± 0.8 mN/m in data set [7] (subphase 26 °C); 53.6 ± 1.0 mN/m in [7] (subphase 30 °C); 51.6 ± 0.4 mN/m in data set [7] (subphase 33 °C); 48.0 ± 2.0 mN/m in [7] (subphase 37 °C). Also, the “π trans: surface pressure at phase transition” value in data set [7] (subphase 22 °C) was 1.6 ± 0.2 mN/m; in data set [7] (subphase 26 °C), 6.8 ± 0.1 mN/m; in data set [7] (subphase 30 °C), 9.9 ± 0.1 mN/m; in data set [7] (subphase 33 °C), 11.6 ± 0.3 mN/m; in data set [7] (subphase 37 °C), 18 mN/m and 18.4 ± 0.4 mN/m. In addition, in [7], the “"lift-off" temperature” value was 20.2 °C. Also, the “toxicity (MTS assay), in words” value in data set [3] is recorded as “not toxic”. The compound also displayed a CC50 at 16 h in data set [4] of over 1000 µM. In addition, the Transition temperature in data set [5] stood at 134.9 ± 0.1 °C. This compound also yielded an Enthalpy in [5] of 10.5 ± 0.48 kcal/mol.
